Measurements published in ChEMBL document CHEMBL1138950, “Benzimidazole derivatives bearing substituted biphenyls as hepatitis C virus NS5B RNA-dependent RNA polymerase inhibitors: structure-activity relationship studies and identification of a potent and highly selective inhibitor JTK-109” (J Med Chem, 2006).

Assays:
[1] = target: RNA-directed RNA polymerase (Hepacivirus hominis, UniProt O39930); assay: Inhibition of HCV 1b BK six His-tagged C-terminal truncated 544 amino acid NS5B RNA dependent RNA polymerase; set-up: species or system Hepatitis C virus subtype 1b
Method in brief: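 HCV genotype 1b (BK) NS5B lacking 47 C-terminal residues, His6-tagged, E. coli-expressed; 7 nM enzyme with 5 µg HCV 3′X RNA template-primer, 50 µM each ATP/GTP/CTP, 2 µM UTP plus [3H]-UTP; pH 7.5 Tris, 5 mM MgCl2. Compounds in DMSO (5% final). 60 min at 25 °C; TCA-precipitable radioactivity read. Triplicate, mean of three experiments.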

[2] = system: Hepatitis C virus; assay: Inhibition of HCV subgenomic RNA replication in Huh5-2 cells after 48 hrs by replicon assay; type: functional, organism-based, Hepacivirus hominis; settings: Huh-5-2, 48 h
Method in brief: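 Huh-5-2 cells (Huh-7-derived, genotype 1b subgenomic replicon with luciferase reporter) seeded at 5 × 10^3 per well in DMEM with 10% FBS, 37 °C, 5% CO2; compounds added next day, 48 h exposure; luciferase activity read. EC50 is the concentration reducing replication by 50%. Triplicate, mean of three experiments.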

[3] = system: Huh-5-2; assay: Viability of Huh5-2 cells by MTT assay; type: functional; settings: Homo sapiens
[4] = Therapeutic index, CC50 for viability of Huh5-2 cells/EC50 for inhibition of HCV subgenomic RNA replication; type: cell-based, Huh-5-2; settings: human, read-out: Ratio CC50/EC50
[5] = Plasma concentration in rat at 30 mg/kg, po after 2 hrs; type: ADME, organism-based; set-up: dose 30 mg/kg, route oral
Method in brief: (§1)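 Rats dosed orally at 30 mg/kg; plasma sampled at 1 and 2 h; n = 2 or 3.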

[6] = Plasma concentration in rat at 30 mg/kg, po after 1 hr; type: ADME, organism-based; set-up: dose 30 mg/kg, route oral; method in brief: as §1

RNA-directed RNA polymerase, sequence (O39930 whole entry, the tested form may be a part): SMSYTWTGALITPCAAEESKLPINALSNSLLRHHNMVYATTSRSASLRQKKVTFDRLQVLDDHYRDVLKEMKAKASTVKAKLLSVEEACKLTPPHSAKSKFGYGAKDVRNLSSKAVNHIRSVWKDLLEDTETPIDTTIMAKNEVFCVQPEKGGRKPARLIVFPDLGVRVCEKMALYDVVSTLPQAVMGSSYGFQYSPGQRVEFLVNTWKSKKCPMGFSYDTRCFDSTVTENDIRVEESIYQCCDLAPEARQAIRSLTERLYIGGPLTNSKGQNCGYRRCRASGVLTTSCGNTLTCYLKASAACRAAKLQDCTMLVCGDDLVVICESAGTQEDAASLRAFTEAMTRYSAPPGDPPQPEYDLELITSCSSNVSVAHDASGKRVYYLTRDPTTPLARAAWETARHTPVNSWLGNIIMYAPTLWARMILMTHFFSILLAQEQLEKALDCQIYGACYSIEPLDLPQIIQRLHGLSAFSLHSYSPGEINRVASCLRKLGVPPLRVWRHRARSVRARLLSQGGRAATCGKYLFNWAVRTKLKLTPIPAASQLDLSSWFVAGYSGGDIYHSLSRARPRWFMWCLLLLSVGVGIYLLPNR

SMILES	IC50 [1]	EC50 [2]	concentration at 2 h [5]	concentration at 1 h [6]	CC50 [3]	selectivity ratio [4]
CN(C)C(=O)Nc1ccc(-c2ccc(Cl)cc2)c(COc2ccc(-c3nc4cc(C(=O)O)ccc4n3C3CCCCC3)c(F)c2)c1	22 nM	620 nM	–	–	25000 nM	40
N#Cc1ccc(-c2ccc(Cl)cc2COc2ccc(-c3nc4cc(C(=O)O)ccc4n3C3CCCCC3)cc2)cc1	55 nM	1300 nM	–	–	26000 nM	–
O=C(O)c1ccc2c(c1)nc(-c1ccc(OCc3cc(C(=O)NCc4ccccc4)ccc3-c3ccc(Cl)cc3)cc1)n2C1CCCCC1	29 nM	1100 nM	–	–	22000 nM	20
O=C(O)c1ccc2c(c1)nc(-c1ccc(OCc3cc(Cl)ccc3-c3ccc(Cl)cc3)cc1)n2C1CCCCC1	50 nM	3000 nM	–	–	26000 nM	13
CNC(=O)c1ccc(-c2ccc(Cl)cc2)c(COc2ccc(-c3nc4cc(C(=O)O)ccc4n3C3CCCCC3)cc2)c1	18 nM	530 nM	–	–	25000 nM	47
COc1ccc(-c2ccc(Cl)cc2COc2ccc(-c3nc4cc(C(=O)O)ccc4n3C3CCCCC3)cc2)cc1	100 nM	2400 nM	–	–	25000 nM	–
COc1cc(OCc2ccccc2-c2ccccc2)ccc1-c1nc2cc(C(=O)O)ccc2n1C1CCCCC1	1100 nM	–	–	–	–	–
O=C(O)c1ccc2c(c1)nc(-c1ccc(OCc3cccnc3-c3ccc(Cl)cc3)cc1)n2C1CCCCC1	53 nM	1200 nM	–	–	> 50000 nM	> 41
Cc1nc(COc2ccc(-c3nc4cc(C(=O)O)ccc4n3C3CCCCC3)cc2)c(-c2ccc(Cl)cc2)s1	170 nM	6300 nM	–	–	31000 nM	4.9
CC(=O)Nc1ccc(-c2ccc(Cl)cc2)c(COc2ccc(-c3nc4cc(C(=O)O)ccc4n3C3CCCCC3)c(F)c2)c1	14 nM	460 nM	300 nM	1000 nM	24000 nM	52
O=C(O)c1ccc2c(c1)nc(-c1ccc(OCc3cc(C(=O)NCCO)ccc3-c3ccc(Cl)cc3)cc1F)n2C1CCCCC1	21 nM	940 nM	–	–	26000 nM	28
CC(=O)N(C)c1ccc(-c2ccc(Cl)cc2)c(COc2ccc(-c3nc4cc(C(=O)O)ccc4n3C3CCCCC3)c(F)c2)c1	16 nM	150 nM	1100 nM	900 nM	26000 nM	173
CC(C)NC(=O)c1ccc(-c2ccc(Cl)cc2)c(COc2ccc(-c3nc4cc(C(=O)O)ccc4n3C3CCCCC3)c(F)c2)c1	13 nM	200 nM	300 nM	1100 nM	22000 nM	110
O=C(O)c1ccc(-c2ccc(Cl)cc2)c(COc2ccc(-c3nc4cc(C(=O)O)ccc4n3C3CCCCC3)cc2)c1	24 nM	> 10000 nM	–	–	> 50000 nM	–
CN(C)C(=O)c1ccc(-c2ccc(Cl)cc2)c(COc2ccc(-c3nc4cc(C(=O)O)ccc4n3C3CCCCC3)cc2)c1	15 nM	370 nM	–	–	28000 nM	76
CCN(C(C)=O)c1ccc(-c2ccc(Cl)cc2)c(COc2ccc(-c3nc4cc(C(=O)O)ccc4n3C3CCCCC3)c(F)c2)c1	19 nM	140 nM	800 nM	1500 nM	25000 nM	179
O=C(O)c1ccc2c(c1)nc(-c1ccc(OCc3cc(Cl)ccc3-c3cccc(Cl)c3)cc1)n2C1CCCCC1	480 nM	6500 nM	–	–	32000 nM	–
Cc1ccc(-c2ccc(Cl)cc2COc2ccc(-c3nc4cc(C(=O)O)ccc4n3C3CCCCC3)cc2)cc1	98 nM	3400 nM	–	–	25000 nM	–
O=C(O)c1ccc2c(c1)nc(-c1ccc(OCc3cc(C(=O)N4CCOCC4)ccc3-c3ccc(Cl)cc3)cc1F)n2C1CCCCC1	14 nM	280 nM	500 nM	1100 nM	25000 nM	89
O=C(O)c1ccc2c(c1)nc(-c1ccc(OCc3ccccc3-c3ccccc3)cc1Cl)n2C1CCCCC1	350 nM	–	–	–	–	–
CC(=O)N(c1ccc(-c2ccc(Cl)cc2)c(COc2ccc(-c3nc4cc(C(=O)O)ccc4n3C3CCCCC3)c(F)c2)c1)C(C)C	21 nM	160 nM	700 nM	1100 nM	20000 nM	125

Further compounds by falling IC50 [1], results first:

IC50 [1]	EC50 [2]	concentration at 2 h [5]	concentration at 1 h [6]	SMILES	CC50 [3]	selectivity ratio [4]
930 nM	–	–	–	O=C(O)c1ccc2c(c1)nc(-c1ccc(OCc3ccccc3-c3ccccc3)cc1C(F)(F)F)n2C1CCCCC1	–	–
380 nM	–	–	–	O=C(O)c1ccc2c(c1)nc(-c1ccc(OCc3ccccc3-c3ccccc3)c(F)c1)n2C1CCCCC1	–	–
290 nM	2600 nM	–	–	O=C(O)c1ccc2c(c1)nc(-c1ccc(OCc3cc(Cl)ccc3-c3cccnc3)cc1)n2C1CCCCC1	–	–
200 nM	3700 nM	–	–	O=C(O)c1ccc2c(c1)nc(-c1ccc(OCc3cc(Cl)ccc3-c3ccccc3)cc1)n2C1CCCCC1	25000 nM	–
150 nM	3900 nM	–	–	O=C(O)c1ccc2c(c1)nc(-c1ccc(OCc3ncccc3-c3ccc(Cl)cc3)cc1)n2C1CCCCC1	25000 nM	6
100 nM	–	–	–	O=C(O)c1ccc2c(c1)nc(-c1ccc(OCc3ccccc3-c3ccccc3)cc1F)n2C1CCCCC1	–	–
90 nM	2900 nM	–	–	Cc1nc(-c2ccc(Cl)cc2)c(COc2ccc(-c3nc4cc(C(=O)O)ccc4n3C3CCCCC3)cc2)s1	39000 nM	13
88 nM	1500 nM	–	–	Cc1ncc(COc2ccc(-c3nc4cc(C(=O)O)ccc4n3C3CCCCC3)cc2)c(-c2ccc(Cl)cc2)n1	24000 nM	16
78 nM	3200 nM	–	–	O=C(O)c1ccc2c(c1)nc(-c1ccc(OCc3ccccc3-c3ccc(Cl)cc3)cc1)n2C1CCCCC1	35000 nM	11
69 nM	2500 nM	–	–	NC(=O)c1ccc(-c2ccc(Cl)cc2COc2ccc(-c3nc4cc(C(=O)O)ccc4n3C3CCCCC3)cc2)cc1	> 50000 nM	–
63 nM	2600 nM	–	–	CN(C)c1ccc(-c2ccc(Cl)cc2)c(COc2ccc(-c3nc4cc(C(=O)O)ccc4n3C3CCCCC3)cc2)c1	30000 nM	12
41 nM	820 nM	–	–	N#Cc1ccc(-c2ccc(Cl)cc2)c(COc2ccc(-c3nc4cc(C(=O)O)ccc4n3C3CCCCC3)cc2)c1	23000 nM	28
37 nM	1600 nM	–	–	COc1ccc(-c2ccc(Cl)cc2)c(COc2ccc(-c3nc4cc(C(=O)O)ccc4n3C3CCCCC3)cc2)c1	24000 nM	15
32 nM	350 nM	1100 nM	1900 nM	CC(C)C(=O)N(C)c1ccc(-c2ccc(Cl)cc2)c(COc2ccc(-c3nc4cc(C(=O)O)ccc4n3C3CCCCC3)c(F)c2)c1	22000 nM	63
32 nM	840 nM	–	–	CN(C)C(=O)c1ccc(COc2ccc(-c3nc4cc(C(=O)O)ccc4n3C3CCCCC3)cc2)c(-c2ccc(Cl)cc2)c1	25000 nM	30
23 nM	660 nM	–	–	CN(C)S(=O)(=O)c1ccc(-c2ccc(Cl)cc2)c(COc2ccc(-c3nc4cc(C(=O)O)ccc4n3C3CCCCC3)cc2)c1	26000 nM	39
22 nM	1300 nM	–	–	CC(=O)Nc1ccc(-c2ccc(Cl)cc2)c(COc2ccc(-c3nc4cc(C(=O)O)ccc4n3C3CCCCC3)cc2)c1	23000 nM	18
18 nM	340 nM	–	–	CC(=O)c1ccc(-c2ccc(Cl)cc2)c(COc2ccc(-c3nc4cc(C(=O)O)ccc4n3C3CCCCC3)cc2)c1	24000 nM	71
18 nM	270 nM	700 nM	2200 nM	O=C(O)c1ccc2c(c1)nc(-c1ccc(OCc3cc(C(=O)N4CCCCC4)ccc3-c3ccc(Cl)cc3)cc1F)n2C1CCCCC1	24000 nM	89
16 nM	1500 nM	–	–	NS(=O)(=O)c1ccc(-c2ccc(Cl)cc2)c(COc2ccc(-c3nc4cc(C(=O)O)ccc4n3C3CCCCC3)cc2)c1	27000 nM	18
14 nM	380 nM	–	100 nM	O=C(O)c1ccc2c(c1)nc(-c1ccc(OCc3cc(C(=O)N4CCC(O)CC4)ccc3-c3ccc(Cl)cc3)cc1F)n2C1CCCCC1	26000 nM	68
13 nM	790 nM	–	–	NC(=O)c1ccc(-c2ccc(Cl)cc2)c(COc2ccc(-c3nc4cc(C(=O)O)ccc4n3C3CCCCC3)cc2)c1	26000 nM	33
12 nM	160 nM	1800 nM	1600 nM	CN(C)C(=O)c1ccc(-c2ccc(Cl)cc2)c(COc2ccc(-c3nc4cc(C(=O)O)ccc4n3C3CCCCC3)c(F)c2)c1	26000 nM	163
